Measurements: ChEMBL document CHEMBL1123158, “Synthesis and quantitative structure-activity relationships of antiallergic 2-hydroxy-N-1H-tetrazol-5-ylbenzamides and N-(2-hydroxyphenyl)-1H-tetrazole-5-carboxamides” (J Med Chem, 1986)

How the values were obtained:
Rattus norvegicus [1] = test: Antiallergic activity in the rat PCA test following iv administration relative to M&B 22,948, the dose of which was 0.1 mg/kg for 100% inhibition; format: functional
Rattus norvegicus [2] = species: Rattus norvegicus; test: Biological activity; format: functional
[3] = The function log (MrI) where M, is the molecular weight of the test compound and I is its activity relative to the reference compound 1, expresses the biological activity in molar terms; format: functional
How it was run: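 Relative activity I from iv rat PCA 100%-inhibition comparison with M&B 22,948, converted to molar terms as log(Mr·I) using the compound's molecular weight.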

[4] = Association constant at 25 degree C in aqueous media; format: ADME
How it was run: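 Spectroscopic method in aqueous buffer at 25 °C. Values are thermodynamic pKa's corrected for the ionic strength of the buffer solutions.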

Rattus norvegicus [5] = test: Inhibitory dose in the rat PCA test following iv administration; format: functional; conditions: read-out: ID50 (the source's name)
Rattus norvegicus [6] = test: Inhibitory dose in the rat PCA test following oral administration; format: functional; conditions: read-out: ID50 (the source's name)

| Structure (SMILES) | Relative activity (Rattus norvegicus [1]) | Log [MrI] (Rattus norvegicus [2]) | other results |
| --- | --- | --- | --- |
| CC(=O)Nc1cc(C(C)=O)c(O)c(C(=O)Nc2nn[nH]n2)c1 | 0.2 | 1.784 |  |
| CC(=O)c1cc(C)cc(C(=O)Nc2nn[nH]n2)c1O | 1 | 2.417 |  |
| COc1cccc(NC(=O)c2nn[nH]n2)c1O | 5 | 3.07 |  |
| COc1cc([N+](=O)[O-])cc(C(=O)Nc2nn[nH]n2)c1O | 1 | 2.447 |  |
| CCCc1cc(NC(=O)c2nn[nH]n2)c(O)c(C(C)=O)c1 | 10 | 3.461 |  |
| CC(=O)c1cc(S(C)(=O)=O)cc(NC(=O)c2nn[nH]n2)c1O | 2 | 2.813 |  |
| Cc1cc(NC(=O)c2nn[nH]n2)c(O)c(C(=O)C(F)(F)F)c1 | 0.2 | 1.8 |  |
| O=C(Nc1nn[nH]n1)c1cc(-c2ccccc2)ccc1O | 0.01 | 0.449 |  |
| CC(=O)Nc1ccc(O)c(C(=O)Nc2nn[nH]n2)c1 | 0.01 | 0.418 |  |
| CCOC(=O)c1cc(C)cc(NC(=O)c2nn[nH]n2)c1O | 10 |  | Log MrI [3]: 3.46 |
| CC(=O)c1cc(F)cc(C(=O)Nc2nnn[nH]2)c1O | 0.5 | 2.123 | pKa ([4]; aqueous media, read-out: pKa): 4.2; pKa ([4]; buffer): 7.1 |
| COc1cc(C#N)cc(C(=O)Nc2nn[nH]n2)c1O | 2 | 2.716 |  |
| CC(=O)c1cc(C#N)cc(NC(=O)c2nn[nH]n2)c1O | 10 | 3.435 |  |
| CC(=O)c1cc(F)cc(NC(=O)c2nnn[nH]2)c1O [EFLUMAST] | 20 | 3.724 | ED50 (Rattus norvegicus [5]): 0.004 mg/kg; ED50 (Rattus norvegicus [6]): 0.16 mg/kg |
| O=C(Nc1nn[nH]n1)c1cc(Cl)ccc1O | 0.1 | 1.38 |  |
| CCc1cc(C(=O)Nc2nn[nH]n2)c(O)c(/C(C)=N/OC)c1 | 3.5 | 3.025 |  |
| COc1cc(C)cc(C(=O)Nc2nn[nH]n2)c1O | 0.5 | 2.095 |  |
| O=C(Nc1nn[nH]n1)c1ccccc1O | 0.1 | 1.312 |  |
| O=C(Nc1nn[nH]n1)c1cc(C(F)(F)F)ccc1O | 0.02 | 0.737 |  |
| CN(C)S(=O)(=O)c1ccc(O)c(C(=O)Nc2nn[nH]n2)c1 | 0.05 | 1.193 |  |
| O=C(Nc1ccccc1O)c1nn[nH]n1 | 1 | 2.31 |  |
| CC(=O)c1cc(CC(C)C)cc(C(=O)Nc2nn[nH]n2)c1O | 0.2 | 1.783 |  |
| Cc1cc(NC(=O)c2nn[nH]n2)c(O)c(C(=O)N(C)C)c1 | 1 | 2.463 |  |
| O=C(Nc1nn[nH]n1)c1cc(O)ccc1O | 0.1 |  | Log MrI [3]: 1.34 |
| O=C(Nc1nn[nH]n1)c1cc(F)ccc1O | 0.1 | 1.348 |  |
| CC(C)(C)c1ccc(O)c(C(=O)Nc2nn[nH]n2)c1 | 0.01 | 0.417 |  |
| COc1cc(C)cc(NC(=O)c2nn[nH]n2)c1O | 2.5 | 2.794 |  |

| Structure (SMILES) | Relative activity (Rattus norvegicus [1]) | Log [MrI] (Rattus norvegicus [2]) | other results |
| --- | --- | --- | --- |
| CCC(=O)c1cc(C)cc(NC(=O)c2nn[nH]n2)c1O | 5 | 3.139 |  |
| CC(=O)c1ccc(O)c(C(=O)Nc2nn[nH]n2)c1 | 0.02 | 0.694 |  |
| CCC(=O)c1cc(C#N)cc(NC(=O)c2nn[nH]n2)c1O | 5 | 3.156 |  |
| COc1cc(OC)c(O)c(C(=O)Nc2nn[nH]n2)c1 | 0.5 | 2.122 |  |
| N#Cc1ccc(O)c(C(=O)Nc2nn[nH]n2)c1 | 0.5 | 2.061 |  |
| COc1cc(Br)cc(C(=O)Nc2nn[nH]n2)c1O | 0.2 | 1.798 |  |
| CC(=O)c1cc(S(N)(=O)=O)cc(C(=O)Nc2nn[nH]n2)c1O | 0.2 | 1.814 |  |
| O=C(Nc1nn[nH]n1)c1cc([N+](=O)[O-])ccc1O | 0.5 |  | Log MrI [3]: 2.1 |
| CC(=O)c1cc([N+](=O)[O-])cc(NC(=O)c2nn[nH]n2)c1O | 5 | 3.164 |  |
| CS(=O)(=O)c1ccc(O)c(C(=O)Nc2nn[nH]n2)c1 | 0.04 | 1.053 |  |
| CC(=O)c1cc(C(C)(C)C)cc(NC(=O)c2nn[nH]n2)c1O | 0.5 | 2.17 |  |
| CC(=O)c1cc(Br)cc(NC(=O)c2nn[nH]n2)c1O | 2 | 2.814 |  |
| CCc1cc(NC(=O)c2nn[nH]n2)c(O)c(C(C)=O)c1 | 20 | 3.74 |  |
| CC(=O)c1cc(C(C)(C)C)cc(C(=O)Nc2nn[nH]n2)c1O | 0.4 | 2.084 |  |
| CC(=O)c1cc(Cl)cc(C(=O)Nc2nn[nH]n2)c1O | 0.05 | 1.149 |  |
| CCc1cc(C(C)=O)c(O)c(C(=O)Nc2nn[nH]n2)c1 | 1 | 2.439 |  |
| CC(=O)c1cccc(NC(=O)c2nn[nH]n2)c1O | 20 | 3.694 |  |
| Cc1cc(NC(=O)c2nn[nH]n2)c(O)c(-c2nn[nH]n2)c1 | 1 | 2.455 |  |
| COc1cc(C(C)=O)c(O)c(C(=O)Nc2nn[nH]n2)c1 | 2 | 2.743 |  |
| CC(=O)c1cc(Br)cc(C(=O)Nc2nn[nH]n2)c1O | 0.05 | 1.212 |  |
| O=C(Nc1nn[nH]n1)c1cc(Br)ccc1O | 0.02 | 0.756 |  |
| COc1cc(NC(C)=O)cc(C(=O)Nc2nn[nH]n2)c1O | 0.02 | 0.766 |  |
| CCCC(=O)c1cc(C)cc(NC(=O)c2nn[nH]n2)c1O | 4 | 3.063 |  |
| CC(=O)c1cc(Cl)cc(NC(=O)c2nn[nH]n2)c1O | 7 | 3.295 |  |
| CC(=O)Nc1cc(NC(=O)c2nn[nH]n2)c(O)c(C(C)=O)c1 | 0.5 |  | Log MrI [3]: 2.19 |
| Cc1cc(NC(=O)c2nn[nH]n2)c(O)c(C(=O)Cc2ccccc2)c1 | 0.1 | 3.528 |  |
| CO/N=C(\C)c1cc(C)cc(NC(=O)c2nn[nH]n2)c1O | 10 | 3.463 |  |

| Structure (SMILES) | Relative activity (Rattus norvegicus [1]) | Log [MrI] (Rattus norvegicus [2]) | other results |
| --- | --- | --- | --- |
| CN(C)S(=O)(=O)c1ccc(O)c(NC(=O)c2nn[nH]n2)c1 | 0.25 | 1.892 |  |
| COc1cc(Br)cc(NC(=O)c2nn[nH]n2)c1O | 2 | 2.798 |  |
| CSc1ccc(O)c(C(=O)Nc2nn[nH]n2)c1 | 0.2 | 1.701 |  |
| Cc1cc(NC(=O)c2nn[nH]n2)c(O)c(C(=O)C(C)C)c1 | 5 | 3.16 |  |
| Cc1cc(NC(=O)c2nn[nH]n2)c(O)c(C(=O)O)c1 | 0.2 |  | Log MrI [3]: 1.72 |
| COc1cc(NC(=O)c2nn[nH]n2)c(O)c(C(C)=O)c1 | 10 | 3.443 |  |
| Cc1cc(NC(=O)c2nn[nH]n2)c(O)c(C(=O)C2CC2)c1 | 5 | 3.157 |  |
| CCCc1cc(C(C)=O)c(O)c(C(=O)Nc2nn[nH]n2)c1 | 2 | 2.762 |  |
| COC(=O)c1cc(C)cc(NC(=O)c2nn[nH]n2)c1O | 2 |  | Log MrI [3]: 2.74 |
| Cc1cc(NC(=O)c2nn[nH]n2)c(O)c(C(N)=O)c1 | 5 | 3.118 |  |
| CC(=O)c1cc([N+](=O)[O-])cc(C(=O)Nc2nn[nH]n2)c1O | 1 | 2.465 |  |
| CC(=O)c1cccc(C(=O)Nc2nn[nH]n2)c1O | 1 | 2.393 |  |
| C/C(=N\O)c1cc(C)cc(NC(=O)c2nn[nH]n2)c1O | 35 | 3.985 |  |
| Cc1ccc(O)c(C(=O)Nc2nn[nH]n2)c1 | 0.1 | 1.34 |  |
| COc1cccc(C(=O)Nc2nn[nH]n2)c1O | 1 | 2.371 |  |
| CC(=O)c1cc(C)cc(NC(=O)c2nn[nH]n2)c1O | 10 | 3.417 |  |
| CCc1cc(C(=O)Nc2nn[nH]n2)c(O)c(/C(C)=N/O)c1 | 10 | 3.462 |  |
| CCC(=O)c1cc(C)cc(C(=O)Nc2nn[nH]n2)c1O | 2 | 2.741 |  |
| CCC(=O)c1cc(CC)cc(NC(=O)c2nn[nH]n2)c1O | 5 | 3.16 |  |
| CCc1cc(OC)c(O)c(C(=O)Nc2nn[nH]n2)c1 | 1 | 2.42 |  |
| CCc1cc(NC(=O)c2nn[nH]n2)c(O)c(OC)c1 | 10 | 3.42 |  |
| COc1ccc(O)c(C(=O)Nc2nn[nH]n2)c1 | 0.2 | 1.672 |  |
| CCC(=O)c1cc(CC)cc(C(=O)Nc2nn[nH]n2)c1O | 0.75 | 2.34 |  |
| CC(=O)c1cc(NC(=O)c2nn[nH]n2)c(O)c(C(C)=O)c1 | 0.5 | 2.16 |  |
| COc1cc(C(C)(C)C)cc(C(=O)Nc2nn[nH]n2)c1O | 0.1 | 1.464 |  |
